Values after ≈ are worked out from the molar mass of the structure shown.
Assays:
[1] = Induction of tubulin polymerization at 0.1 uM by DAPI fluorescence method relative to control
How it was run: (§1)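 Microplate assay in PMEG buffer (100 mM PIPES, 1 mM MgSO₄, 2 mM EGTA, 0.1 mM GTP, pH 6.9) containing ligand; DAPI final 10 µM, tubulin final 5 µM. Fluorescence followed at 37 °C, excitation 360/40 nm, emission 460/40 nm. Change in fluorescence normalized to the curve of 10 µM paclitaxel standard. Samples in duplicate, triplicate or quadruplicate; concentrations over 2 orders of magnitude tested.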

[2] = Induction of tubulin polymerization at 1 uM by DAPI fluorescence method relative to control; how it was run: as §1
[3] = Induction of tubulin polymerization at 10 uM by DAPI fluorescence method relative to control; how it was run: as §1
A2780 = experiment: Cytotoxicity against human A2780 cells; assay type: functional, cell-based
[4] = Induction of tubulin polymerization by DAPI fluorescence method; settings: read-out: I50; how it was run: as §1
[5] = Octanol-water partition coefficient, log P in 0.1 N aqueous HCl; assay type: physicochemical
How it was run: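 Compound partitioned between 1-octanol and 0.1 N aqueous HCl with vigorous shaking for 1 h.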

Activity [1] | Activity [2] | Activity [3] | IC50 [4] | logP [5] | Compound | IC50 (A2780)
2.3% | 66% | 100% | 0.55 µM | 0.017 | CC(=O)O[C@H]1C(=O)[C@@]2(C)[C@H]([C@H](OC(=O)c3ccccc3)[C@]3(O)C[C@H](OC(=O)[C@H](O)[C@@H](NC(=O)c4ccccc4)c4ccccc4)C(C)=C1C3(C)C)[C@]1(OC(C)=O)CO[C@@H]1C[C@@H]2O [PACLITAXEL] | 0.136 µg/mL (≈ 0.159 µM)
 |  |  | 4.34 µM |  | CC(=O)O[C@@]12CO[C@@H]1C[C@H](OC(=O)CN1CCN(c3ccc(C(C)=O)cc3)CC1)[C@@]1(C)C(=O)[C@H](O)C3=C(C)[C@@H](OC(=O)[C@H](O)[C@@H](NC(=O)c4ccccc4)c4ccccc4)C[C@@](O)([C@@H](OC(=O)c4ccccc4)[C@H]21)C3(C)C | 0.9 µg/mL (≈ 0.852 µM)
 |  |  | 1.65 µM | 0.155 | CC(=O)O[C@@]12CO[C@@H]1C[C@H](OC(=O)CN1CCN(c3ccccn3)CC1)[C@@]1(C)C(=O)[C@H](O)C3=C(C)[C@@H](OC(=O)[C@H](O)[C@@H](NC(=O)c4ccccc4)c4ccccc4)C[C@@](O)([C@@H](OC(=O)c4ccccc4)[C@H]21)C3(C)C | 0.014 µg/mL (≈ 0.0138 µM)
 |  |  | 1.02 µM |  | CC(=O)O[C@@]12CO[C@@H]1C[C@H](OC(=O)CN1CCCCC1)[C@@]1(C)C(=O)[C@H](O)C3=C(C)[C@@H](OC(=O)[C@H](O)[C@@H](NC(=O)c4ccccc4)c4ccccc4)C[C@@](O)([C@@H](OC(=O)c4ccccc4)[C@H]21)C3(C)C | 0.18 µg/mL (≈ 0.192 µM)

Reference: ChEMBL document CHEMBL1156410, “Design and synthesis of a combinatorial chemistry library of 7-acyl, 10-acyl, and 7,10-diacyl analogues of paclitaxel (taxol) using solid phase synthesis” (J Nat Prod, 2002)
